Measurements taken from publication PMC8324087 (Angewandte Chemie (International ed. in English), 2021).
Like-named read-outs stand apart in the source and are kept apart here.

What was measured:
FGFR2 [1] = target: T1, FGFR2 (Homo sapiens, UniProt P21802); assay: Immunoblot analysis of FGFR2 degradation in KATO III cells; type: cell-based
In short: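 FGFR2-amplified KATO III cells exposed to test compound at 1 µM for 24h, across a concentration series for 6h, over a time course, or for 4h beside a negative-control analogue. For rescue, cells were pretreated 2h with BGJ398, a VHL ligand, bortezomib or MLN4924, then given test compound for 4h. Full-length FGFR2 was detected by immunoblot.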
Target sequence in this assay (P21802 430-767 limits assumed): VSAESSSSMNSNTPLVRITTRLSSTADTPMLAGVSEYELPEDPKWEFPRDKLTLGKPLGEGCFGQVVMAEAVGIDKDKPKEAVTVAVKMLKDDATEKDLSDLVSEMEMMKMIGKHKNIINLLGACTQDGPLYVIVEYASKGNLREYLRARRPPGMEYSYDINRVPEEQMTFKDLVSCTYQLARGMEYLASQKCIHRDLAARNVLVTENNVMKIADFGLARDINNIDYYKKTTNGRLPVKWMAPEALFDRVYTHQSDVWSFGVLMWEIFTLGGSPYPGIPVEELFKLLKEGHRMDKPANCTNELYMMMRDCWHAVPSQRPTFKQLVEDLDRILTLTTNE

FGFR2 [2] = target: T1, FGFR2; assay: Z'-LYTE kinase assay; type: biochemical
Target sequence in this assay (P21802 22-821): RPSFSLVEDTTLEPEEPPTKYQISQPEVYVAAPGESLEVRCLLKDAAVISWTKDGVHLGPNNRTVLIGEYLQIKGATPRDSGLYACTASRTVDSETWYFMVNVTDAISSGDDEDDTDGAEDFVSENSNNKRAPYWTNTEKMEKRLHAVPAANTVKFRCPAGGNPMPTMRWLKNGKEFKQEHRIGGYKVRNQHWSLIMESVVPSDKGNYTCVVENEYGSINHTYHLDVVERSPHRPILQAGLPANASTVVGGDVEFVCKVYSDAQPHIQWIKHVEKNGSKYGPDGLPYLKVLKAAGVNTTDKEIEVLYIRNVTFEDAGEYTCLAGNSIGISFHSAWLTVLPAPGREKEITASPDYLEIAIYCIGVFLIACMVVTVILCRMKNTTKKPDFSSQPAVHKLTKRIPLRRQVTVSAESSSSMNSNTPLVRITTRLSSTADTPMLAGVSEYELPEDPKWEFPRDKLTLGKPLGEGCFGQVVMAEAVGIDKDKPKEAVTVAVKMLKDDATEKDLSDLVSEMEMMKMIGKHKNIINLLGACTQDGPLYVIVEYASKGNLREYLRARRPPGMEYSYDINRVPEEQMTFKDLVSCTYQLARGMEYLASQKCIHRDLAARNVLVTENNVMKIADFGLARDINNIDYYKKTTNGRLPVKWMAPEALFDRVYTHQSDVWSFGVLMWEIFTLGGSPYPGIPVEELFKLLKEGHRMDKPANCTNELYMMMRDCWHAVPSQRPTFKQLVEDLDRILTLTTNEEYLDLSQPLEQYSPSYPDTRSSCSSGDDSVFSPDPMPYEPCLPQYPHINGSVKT

FGFR2-PHGDH fusion = FGFR2-PHGDH fusion (Homo sapiens, UniProt O43175+P21802); assay: Immunoblot analysis of FGFR2-PHGDH fusion in CCLP-1-FP cells; type: cell-based; conditions: 100 nM and 1 µM, 24h
Sequence of FGFR2-PHGDH fusion (P21802 431-767 limits assumed, one chain of several): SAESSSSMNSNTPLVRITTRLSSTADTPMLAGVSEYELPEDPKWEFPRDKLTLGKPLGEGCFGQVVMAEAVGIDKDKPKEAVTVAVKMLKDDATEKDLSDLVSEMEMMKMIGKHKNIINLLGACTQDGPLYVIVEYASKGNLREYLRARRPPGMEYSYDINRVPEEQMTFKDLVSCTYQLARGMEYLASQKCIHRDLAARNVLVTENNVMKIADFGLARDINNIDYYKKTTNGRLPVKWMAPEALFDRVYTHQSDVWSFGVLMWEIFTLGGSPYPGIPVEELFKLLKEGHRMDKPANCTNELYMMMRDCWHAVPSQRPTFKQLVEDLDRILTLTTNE
In short: (§1)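 Immunoblot for FGFR2 fusion protein after 24 h exposure to test compound. FGFR2-PHGDH fusion is ectopically expressed in CCLP-1 cells (CCLP-1-FP); FGFR2-OPTN is endogenous in ICC13–7 cells. Both fusions carry nearly the full FGFR2 coding sequence (extracellular, transmembrane and kinase domains) fused in-frame to dimerization-domain partners.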

FGFR2-OPTN fusion = FGFR2-OPTN fusion (Homo sapiens, UniProt P21802+Q96CV9); assay: Immunoblot analysis of FGFR2-OPTN fusion in ICC13–7 cells; type: cell-based; conditions: 100 nM and 1 µM, 24h
Sequence of FGFR2-OPTN fusion (P21802 431-767 limits assumed, one chain of several): as above
In short: as §1

FGFR1 = FGFR1 (Homo sapiens, UniProt P11362); assay: Immunoblot analysis of FGFR1 degradation in CCLP1 cells; type: cell-based
Sequence of FGFR1 (P11362 22-822): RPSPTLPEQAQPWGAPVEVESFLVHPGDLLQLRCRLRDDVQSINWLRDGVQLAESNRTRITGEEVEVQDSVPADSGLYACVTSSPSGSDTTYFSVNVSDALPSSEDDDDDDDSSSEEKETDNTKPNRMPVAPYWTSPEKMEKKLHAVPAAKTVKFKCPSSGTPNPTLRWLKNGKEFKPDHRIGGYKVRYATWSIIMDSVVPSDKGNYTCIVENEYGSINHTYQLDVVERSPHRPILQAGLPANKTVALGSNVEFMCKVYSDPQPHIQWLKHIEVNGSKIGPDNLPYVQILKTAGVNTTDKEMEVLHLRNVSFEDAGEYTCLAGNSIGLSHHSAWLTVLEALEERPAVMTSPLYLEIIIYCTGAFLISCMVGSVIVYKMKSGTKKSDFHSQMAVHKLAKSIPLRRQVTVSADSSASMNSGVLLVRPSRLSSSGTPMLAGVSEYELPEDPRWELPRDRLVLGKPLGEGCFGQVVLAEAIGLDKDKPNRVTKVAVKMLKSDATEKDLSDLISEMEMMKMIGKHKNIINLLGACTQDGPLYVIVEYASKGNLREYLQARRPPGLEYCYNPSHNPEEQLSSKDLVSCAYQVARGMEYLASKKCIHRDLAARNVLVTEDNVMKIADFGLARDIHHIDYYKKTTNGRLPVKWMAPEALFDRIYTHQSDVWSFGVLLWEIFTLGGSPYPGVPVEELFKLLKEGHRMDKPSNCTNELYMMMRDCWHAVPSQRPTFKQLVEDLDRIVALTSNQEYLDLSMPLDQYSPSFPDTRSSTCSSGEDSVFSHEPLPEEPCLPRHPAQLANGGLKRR

FGFR3 = FGFR3 (Homo sapiens, UniProt P22607); assay: Immunoblot analysis of FGFR3 in JHH7 cells; type: cell-based; conditions: 16h
Sequence of FGFR3 (P22607 23-806): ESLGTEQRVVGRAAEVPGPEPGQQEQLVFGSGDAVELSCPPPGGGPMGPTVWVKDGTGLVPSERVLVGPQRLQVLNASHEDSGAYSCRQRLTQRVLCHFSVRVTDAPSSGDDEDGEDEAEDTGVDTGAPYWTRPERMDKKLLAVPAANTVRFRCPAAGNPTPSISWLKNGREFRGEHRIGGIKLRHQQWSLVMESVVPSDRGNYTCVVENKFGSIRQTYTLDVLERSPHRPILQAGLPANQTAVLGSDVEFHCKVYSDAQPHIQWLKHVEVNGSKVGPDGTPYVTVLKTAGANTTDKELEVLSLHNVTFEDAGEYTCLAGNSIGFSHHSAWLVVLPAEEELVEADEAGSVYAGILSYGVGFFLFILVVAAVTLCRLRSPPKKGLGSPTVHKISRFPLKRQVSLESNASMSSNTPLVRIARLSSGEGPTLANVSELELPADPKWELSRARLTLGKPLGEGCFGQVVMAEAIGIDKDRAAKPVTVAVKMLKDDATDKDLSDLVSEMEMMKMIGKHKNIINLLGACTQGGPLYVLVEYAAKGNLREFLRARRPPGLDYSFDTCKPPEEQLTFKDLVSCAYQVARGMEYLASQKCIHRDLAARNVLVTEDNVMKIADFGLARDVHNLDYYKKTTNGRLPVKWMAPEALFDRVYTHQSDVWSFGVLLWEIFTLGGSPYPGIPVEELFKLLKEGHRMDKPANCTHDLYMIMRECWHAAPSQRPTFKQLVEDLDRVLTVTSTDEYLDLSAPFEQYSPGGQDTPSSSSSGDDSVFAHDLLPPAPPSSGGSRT

FGFR4 = FGFR4 (Homo sapiens, UniProt P22455); assay: Immunoblot analysis of FGFR4 in JHH7 cells; type: cell-based; conditions: 16h
Sequence of FGFR4 (P22455 22-802): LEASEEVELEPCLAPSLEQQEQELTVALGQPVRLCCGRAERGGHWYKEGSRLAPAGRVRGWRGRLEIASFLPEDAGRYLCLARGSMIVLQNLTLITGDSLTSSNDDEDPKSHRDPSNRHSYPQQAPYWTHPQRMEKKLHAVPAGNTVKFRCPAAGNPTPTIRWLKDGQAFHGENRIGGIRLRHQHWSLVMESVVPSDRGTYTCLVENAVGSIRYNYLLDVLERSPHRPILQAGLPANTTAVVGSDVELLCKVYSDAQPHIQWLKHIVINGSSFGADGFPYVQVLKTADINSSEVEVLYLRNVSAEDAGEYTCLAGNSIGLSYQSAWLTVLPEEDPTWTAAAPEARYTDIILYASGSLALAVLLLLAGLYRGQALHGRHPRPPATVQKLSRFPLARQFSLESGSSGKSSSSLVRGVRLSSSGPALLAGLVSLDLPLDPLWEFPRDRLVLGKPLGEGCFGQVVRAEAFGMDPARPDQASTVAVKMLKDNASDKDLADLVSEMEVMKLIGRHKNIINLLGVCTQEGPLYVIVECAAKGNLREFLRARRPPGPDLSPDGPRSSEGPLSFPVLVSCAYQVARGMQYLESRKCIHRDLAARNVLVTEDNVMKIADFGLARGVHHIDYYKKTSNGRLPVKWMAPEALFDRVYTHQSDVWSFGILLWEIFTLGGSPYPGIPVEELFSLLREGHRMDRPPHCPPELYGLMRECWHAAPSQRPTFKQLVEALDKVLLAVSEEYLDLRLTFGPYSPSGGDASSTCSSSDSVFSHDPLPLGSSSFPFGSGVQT

Kelly cells = assay: Quantitative mass spectrometry-based proteomics in Kelly cells; type: cell-based; conditions: 5h treatment, 1 µM
In short: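 Kelly cells, which express both FGFR1 and FGFR2, given test compound at 1 µM for 5h. Quantitative mass spectrometry-based proteomics gave relative abundance of proteins across the proteome.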

all FGFR isoforms = assay: Biochemical inhibition of FGFR isoforms; conditions: Table S1
In short: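 FGFR isoform IC50s measured by Z'-LYTE kinase assay, run as an outsourced service.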

CCLP1 cells = assay: CellTiter-Glo anti-proliferation, CCLP1 cells; type: cell-based; conditions: read-out: anti-proliferative IC50, FGFR1 overexpressing CCLP1 cells, 3d
In short: (§2)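 Cell viability read by CellTiter-Glo after test compound exposure: 3d for CCLP-FP (CCLP-1 with ectopic FGFR2-PHGDH fusion) and CCLP1 (FGFR1 overexpression), 10d for ICC13–7 (endogenous FGFR2-OPTN fusion); anti-proliferative IC50 derived; mean ± SEM, n = 3.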

ICC13–7 cells = assay: CellTiter-Glo anti-proliferation, ICC13–7 cells; type: cell-based; conditions: read-out: anti-proliferative IC50, FGFR2 fusion-positive ICC13–7 cells, 10d
In short: as §2

CCLP-FP cells = assay: CellTiter-Glo anti-proliferation, CCLP-FP cells; type: cell-based; conditions: read-out: anti-proliferative IC50, engineered FGFR2 fusion CCLP-FP cells, 3d
In short: as §2

[3] = test system: phosphorylation of FRS2 or ERK; assay: Immunoblot of downstream FGFR2 signaling; type: cell-based; conditions: CCLP1-FP cells, 50 nM, 4 or 8 hours
In short: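 CCLP1 cells ectopically expressing the FGFR2-PHGDH fusion were exposed to test compound at 50 nM for 4 or 8 hours. Lysates were immunoblotted for the fusion protein and for signaling markers.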

[4] = Pharmacokinetics study in mice; type: in vivo
In short: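 Mice received a single dose of test compound by intravenous injection (1 mg/kg), intraperitoneal injection (3 mg/kg) or oral administration (10 mg/kg) for pharmacokinetic profiling.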

FGFR2-PHGDH = FGFR2-PHGDH (Homo sapiens, UniProt O43175+P21802); assay: In vivo pharmacodynamics, CCLP1-FGFR2-PHGDH xenograft model; parameters: species or system mice; conditions: 20 or 40 mg/kg, IP QD for 6d; tumors isolated 4h after last dose
Sequence of FGFR2-PHGDH (P21802 458-767 limits assumed, one chain of several): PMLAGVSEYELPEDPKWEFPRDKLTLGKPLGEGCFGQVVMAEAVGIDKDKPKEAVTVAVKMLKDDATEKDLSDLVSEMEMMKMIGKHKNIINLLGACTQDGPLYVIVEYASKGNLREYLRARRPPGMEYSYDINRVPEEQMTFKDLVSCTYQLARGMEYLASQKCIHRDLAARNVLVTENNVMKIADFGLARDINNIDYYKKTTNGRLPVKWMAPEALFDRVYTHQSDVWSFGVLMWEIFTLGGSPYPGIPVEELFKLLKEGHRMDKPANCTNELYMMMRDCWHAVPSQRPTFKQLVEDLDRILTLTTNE
In short: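 Mice bearing CCLP1-FGFR2-PHGDH xenografts began dosing once tumours reached ~200 mm3. Test compound was given at 20 or 40 mg/kg IP once daily for 6 d to assess in vivo degradation and signaling.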

[5] = read-out: FGFR2 IC50, BGJ398-VHL based degraders

Q: Which “Rescue of DGY-09-192 induced FGFR2 degradation by pretreatment” value (FGFR2 [1]; 2h pretreatment then DGY-09-192 for 4h) does the source give for `CCN1CCN(c2ccc(Nc3cc(N(C)C(=O)Nc4c(Cl)c(OC)cc(OC)c4Cl)ncn3)cc2)CC1` [BGJ398, reference compound] here?
A: The value was “rescued FGFR2 degradation”.

Q: Which IC50 (FGFR2 [2]; read-out: FGFR2 IC50, BGJ398-IMiDs based degraders) does the source give for `COc1cc(OC)c(Cl)c(NC(=O)N(C)c2cc(Nc3ccc(N4CCN(CC(=O)NCCCCCOc5cccc6c5C(=O)N(C5CCC(=O)NC5=O)C6=O)CC4)cc3)ncn2)c1Cl` (stereo not drawn) [DGY-09-073] here?
A: Its IC50 is 33 nM.

Q: What does the source list for `COc1cc(OC)c(Cl)c(NC(=O)N(C)c2cc(Nc3ccc(N4CCN(CC(=O)N[C@H](C(=O)N5C[C@H](O)C[C@H]5C(=O)N[C@@H](C)c5ccc(-c6scnc6C)cc5)C(C)(C)C)CC4)cc3)ncn2)c1Cl` [DGY-09-192]?
A: IC50 (FGFR2 [2]; [5]): 34 nM; Concentration at which hook effect is observed (FGFR2 [1]; 6h dose titration): above 5 µM; Dmax of FGFR2 degradation (FGFR2 [1]; 6h treatment): 74%; Degradation of full length FGFR2 protein (FGFR2 [1]; 24h treatment at 1 µM): most potent degradation; Time to significant FGFR2 degradation (FGFR2 [1]; time course): ≤ 4 h; Degradation of FGFR2-PHGDH fusion protein (FGFR2-PHGDH fusion): dose-dependent degradation; Degradation of FGFR2-OPTN fusion protein (FGFR2-OPTN fusion): dose-dependent degradation; Dmax of FGFR1 degradation (FGFR1; 16h): 85%; DC50 (FGFR1; read-out: DC50 of FGFR1 degradation, 16h): 4.35 nM; Effect on FGFR3 protein levels (FGFR3): minimal effects; Effect on FGFR4 protein levels (FGFR4): minimal effects; Proteome-wide degradation selectivity (Kelly cells): high selectivity for FGFR1 and FGFR2 with PDE6D as an off-target; Inhibition of FGFR isoforms (all FGFR isoforms): equally potent inhibitor for all FGFR isoforms; IC50 (CCLP1 cells): 17 nM; IC50 (ICC13–7 cells): 40 nM; IC50 (CCLP-FP cells): 8 nM; Suppression of downstream FGFR2 signaling (phosphorylation of FRS2 or ERK) [3]: durably suppressed; AUClast ([4]; ip 3 mg/kg): 7.33 µM·h; CL ([4]; ip 3 mg/kg): 6.84 mL/min/kg; Cmax ([4]; ip 3 mg/kg): 1490 nM; T1/2 ([4]; ip 3 mg/kg): 4.25 h; Tmax ([4]; ip 3 mg/kg): 1.33 h; AUClast ([4]; iv 1 mg/kg): 2.94 µM·h; CL ([4]; iv 1 mg/kg): 5.58 mL/min/kg; Cmax ([4]; iv 1 mg/kg): 1600 nM; T1/2 ([4]; iv 1 mg/kg): 5.45 h; Tmax ([4]; iv 1 mg/kg): 0.08 h; Vss ([4]; iv 1 mg/kg): 1.41 L/kg; oral bioavailability ([4]; oral 10 mg/kg): negligible; AUClast ([4]; po 10 mg/kg): 0.07 µM·h; CL ([4]; po 10 mg/kg): 1550.77 mL/min/kg; Cmax ([4]; po 10 mg/kg): 10 nM; Fpo ([4]; po 10 mg/kg): 0.2; T1/2 ([4]; po 10 mg/kg): 5.10 h; Tmax ([4]; po 10 mg/kg): 1.67 h; clearance ([4]; via IV and IP administration): low clearance; half-life (T1/2) ([4]; via IV and IP administration): 5 h; FGFR2-PHGDH protein levels in tumor (FGFR2-PHGDH): reduction; phosphorylation of downstream markers FRS2 and ERK1/2 in tumor (FGFR2-PHGDH): reduction

Q: Which IC50 (FGFR2 [2]; [5]) does the source give for `COc1cc(OC)c(Cl)c(NC(=O)N(C)c2cc(Nc3ccc(N4CCN(CC(=O)NCCCCCSC(C)(C)C(NC(C)=O)C(=O)N5CC(O)CC5C(=O)NC(C)c5ccc(-c6scnc6C)cc5)CC4)cc3)ncn2)c1Cl` (stereo not drawn) [DGY-11-122] here?
A: Its IC50 is 43 nM.

Q: Which IC50 (FGFR2 [2]; [5]) does the source give for `COc1cc(OC)c(Cl)c(NC(=O)N(C)c2cc(Nc3ccc(N4CCN(CC(=O)NCCCCCOc5cc(-c6scnc6C)ccc5[C@H](C)NC(=O)[C@@H]5C[C@@H](O)CN5C(=O)[C@@H](NC(C)=O)C(C)(C)C)CC4)cc3)ncn2)c1Cl` [DGY-11-123] here?
A: Its IC50 is 59 nM.

Q: For `COc1cc(OC)c(Cl)c(NC(=O)N(C)c2cc(Nc3ccc(N4CCN(CC(=O)NCCC(=O)N[C@H](C(=O)N5C[C@H](O)C[C@H]5C(=O)N[C@@H](C)c5ccc(-c6scnc6C)cc5)C(C)(C)C)CC4)cc3)ncn2)c1Cl` [NJH-05-043], which IC50 (FGFR2 [2]; [5]) is on record?
A: Its IC50 is 30 nM.

Q: For `COc1cc(OC)c(Cl)c(NC(=O)N(C)c2cc(Nc3ccc(N4CCN(C(=O)NCCOCCC(=O)NC(C(=O)N5CC(O)CC5C(=O)NC(C)c5ccc(-c6scnc6C)cc5)C(C)(C)C)CC4)cc3)ncn2)c1Cl` (stereo not drawn) [NJH-05-044], which IC50 (FGFR2 [2]; [5]) is on record?
A: The IC50 was 33 nM.

Q: Which IC50 (FGFR2 [2]; [5]) does the source give for `COc1cc(OC)c(Cl)c(NC(=O)N(C)c2cc(Nc3ccc(N4CCN(CCCCCC(=O)N[C@H](C(=O)N5C[C@H](O)C[C@H]5C(=O)N[C@@H](C)c5ccc(-c6scnc6C)cc5)C(C)(C)C)CC4)cc3)ncn2)c1Cl` [NJH-05-123] here?
A: Its IC50 is 16 nM.

Q: Which IC50 (FGFR2 [2]; [5]) does the source give for `COc1cc(OC)c(Cl)c(NC(=O)N(C)c2cc(Nc3ccc(N4CCN(CCCC(=O)N[C@H](C(=O)N5C[C@H](O)C[C@H]5C(=O)N[C@@H](C)c5ccc(-c6scnc6C)cc5)C(C)(C)C)CC4)cc3)ncn2)c1Cl` [NJH-05–132] here?
A: Its IC50 is 10 nM.

Q: With `COc1cc(OC)c(Cl)c(NC(=O)N(C)c2cc(Nc3ccc(N4CCN(CCC(=O)N[C@H](C(=O)N5C[C@H](O)C[C@H]5C(=O)N[C@@H](C)c5ccc(-c6scnc6C)cc5)C(C)(C)C)CC4)cc3)ncn2)c1Cl` [NJH-05–166] as the compound, how does the IC50 (FGFR2 [2]; [5]) read?
A: The IC50 was 30 nM.
